Reference: ChEMBL document CHEMBL3259751, “A rational design strategy of the novel topoisomerase II inhibitors for the synthesis of the 4-O-(2-pyrazinecarboxylic)-4'-demethylepipodophyllotoxin with antitumor activity by diminishing the relaxation reaction of topoisomerase II-DNA decatenation” (Bioorg Med Chem, 2014)
Active and inactive are the calls of the source. The calls are words filed in the database; no cut-off is given here.

Experiments:
[1] = Octanol-water partition coefficient, log P of the compound; assay type: physicochemical
Outline: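 Partitioning between 1-octanol and water. The compound concentration was measured in each phase, and logP was calculated as the log of the 1-octanol concentration over the water concentration. The water concentration was corrected by an index-error factor, Y = 2.555.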

[2] = Cytotoxicity against human HL-7702 cells after 48 hrs by MTT assay; assay type: cell-based, L02; details: for IC50: Homo sapiens, L02, 48 h; for Activity: human, l02, 48 h
HeLa [3] = test: Cytotoxicity against human HeLa cells after 48 hrs by MTT assay; assay type: functional, cell-based
Outline: (§1)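 Cells seeded at 3500–13,000 per well. A549, HeLa and HepG2 were grown in DMEM and BGC-823 in RPMI 1640, each with 10% CS plus penicillin/streptomycin, at 37 °C and 5% CO₂. Drug exposure lasted 2 days, followed by MTT readout at A₄₉₂, with untreated controls at 0.6–0.8. IC50 was the concentration cutting absorbance by 50%, interpolated by sigmoidal nonlinear regression. Run in triplicate.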

[4] = (§2) Cytotoxicity against human BGC823 cells after 48 hrs by MTT assay; assay type: functional, cell-based; details: BGC-823, 48 h; outline: as §1
A549 [5] = test: Cytotoxicity against human A549 cells after 48 hrs by MTT assay; assay type: functional, cell-based; details: for IC50: A549, 48 h; outline: as §1
[6] = Cytotoxicity against human HL-7702 cells after 48 hrs by MTT assay relative to etoposide; assay type: functional, L02
HepG2 [7] = test: Cytotoxicity against human HepG2 cells after 48 hrs by MTT assay; assay type: functional, cell-based; details: for IC50: HepG2, 48 h; outline: as §1
A549 [8] = test: Cytotoxicity against human A549 cells; assay type: functional, cell-based; outline: as §1
HepG2 [9] = test: Cytotoxicity against human HepG2 cells; assay type: functional, cell-based; outline: as §1
[10] = Cytotoxicity against human BGC823 cells; assay type: functional, cell-based; details: BGC-823; outline: as §1
BGC-823 [11] = test: as §2; assay type: functional, cell-based; outline: as §1
[12] = biological target: DNA topoisomerase 2-alpha (Homo sapiens) (UniProt P11388); test: Inhibition of human DNA topoisomerase-2 using kDNA as substrate assessed as inhibition of DNA relaxation at 1 to 10 uM after 60 mins by agarose gel electrophoresis
HepG2 [13] = test: Selectivity ratio of etoposide IC50 to compound IC50 for human HepG2 cells; assay type: functional
BGC-823 [14] = test: Selectivity ratio of etoposide IC50 to compound IC50 for human BGC823 cells; assay type: functional
A549 [15] = test: Selectivity ratio of etoposide IC50 to compound IC50 for human A549 cells; assay type: functional
HeLa [16] = test: Induction of apoptosis in human HeLa cells assessed as early apoptotic cells at 1 uM after 48 hrs by Annexin V/propidium iodide staining-based flow cytometry (reference value: 2.7 %); assay type: functional
HeLa [17] = test: Induction of apoptosis in human HeLa cells after 48 hrs by Annexin V/propidium iodide staining-based flow cytometry; assay type: functional, cell-based
HeLa [18] = test: Cell cycle arrest in human HeLa cells assessed as accumulation at G2/M phase at 1 uM after 24 hrs by propidium iodide staining-based flow cytometry (reference value: 5.29 %); assay type: functional
HeLa [19] = test: Induction of apoptosis in human HeLa cells assessed as early apoptotic cells at 5 uM after 48 hrs by Annexin V/propidium iodide staining-based flow cytometry (reference value: 2.7 %); assay type: functional
HeLa [20] = test: Induction of apoptosis in human HeLa cells assessed as early apoptotic cells at 10 uM after 48 hrs by Annexin V/propidium iodide staining-based flow cytometry (reference value: 2.7 %); assay type: functional
BGC-823 [21] = test: Selectivity ratio of etoposide IC50 to compound IC50 for human BGC823 cells after 48 hrs by MTT assay; assay type: functional
HeLa [22] = test: Cell cycle arrest in human HeLa cells assessed as accumulation at G0/G1 phase at 0.5 uM after 24 hrs by propidium iodide staining-based flow cytometry (reference value: 37.26 %); assay type: functional
HeLa [23] = test: Induction of apoptosis in human HeLa cells assessed as late apoptotic cells at 1 uM after 48 hrs by Annexin V/propidium iodide staining-based flow cytometry (reference value: 2.3 %); assay type: functional
A549 [24] = test: Selectivity ratio of etoposide IC50 to compound IC50 for human A549 cells after 48 hrs by MTT assay; assay type: functional
HeLa [25] = test: Cell cycle arrest in human HeLa cells assessed as accumulation at G0/G1 phase at 1 uM after 24 hrs by propidium iodide staining-based flow cytometry (reference value: 37.26 %); assay type: functional
HeLa [26] = test: Cell cycle arrest in human HeLa cells assessed as accumulation at G2/M phase at 5 uM after 24 hrs by propidium iodide staining-based flow cytometry (reference value: 5.29 %); assay type: functional
HeLa [27] = test: Induction of apoptosis in human HeLa cells assessed as late apoptotic cells at 5 uM after 48 hrs by Annexin V/propidium iodide staining-based flow cytometry (reference value: 2.3 %); assay type: functional
HeLa [28] = test: Induction of apoptosis in human HeLa cells assessed as late apoptotic cells at 10 uM after 48 hrs by Annexin V/propidium iodide staining-based flow cytometry (reference value: 2.3 %); assay type: functional
HeLa [29] = test: Cell cycle arrest in human HeLa cells assessed as accumulation at G2/M phase at 0.5 uM after 24 hrs by propidium iodide staining-based flow cytometry (reference value: 5.29 %); assay type: functional
HeLa [30] = test: Cell cycle arrest in human HeLa cells after 24 hrs by propidium iodide staining-based flow cytometry; assay type: functional
HeLa [31] = test: Cell cycle arrest in human HeLa cells assessed as accumulation at G0/G1 phase at 5 uM after 24 hrs by propidium iodide staining-based flow cytometry (reference value: 37.26 %); assay type: functional
HepG2 [32] = test: Selectivity ratio of etoposide IC50 to compound IC50 for human HepG2 cells after 48 hrs by MTT assay; assay type: functional
HeLa [33] = test: Selectivity ratio of etoposide IC50 to compound IC50 for human HeLa cells after 48 hrs by MTT assay; assay type: functional

Sequence of DNA topoisomerase 2-alpha (Homo sapiens) (P11388 whole entry): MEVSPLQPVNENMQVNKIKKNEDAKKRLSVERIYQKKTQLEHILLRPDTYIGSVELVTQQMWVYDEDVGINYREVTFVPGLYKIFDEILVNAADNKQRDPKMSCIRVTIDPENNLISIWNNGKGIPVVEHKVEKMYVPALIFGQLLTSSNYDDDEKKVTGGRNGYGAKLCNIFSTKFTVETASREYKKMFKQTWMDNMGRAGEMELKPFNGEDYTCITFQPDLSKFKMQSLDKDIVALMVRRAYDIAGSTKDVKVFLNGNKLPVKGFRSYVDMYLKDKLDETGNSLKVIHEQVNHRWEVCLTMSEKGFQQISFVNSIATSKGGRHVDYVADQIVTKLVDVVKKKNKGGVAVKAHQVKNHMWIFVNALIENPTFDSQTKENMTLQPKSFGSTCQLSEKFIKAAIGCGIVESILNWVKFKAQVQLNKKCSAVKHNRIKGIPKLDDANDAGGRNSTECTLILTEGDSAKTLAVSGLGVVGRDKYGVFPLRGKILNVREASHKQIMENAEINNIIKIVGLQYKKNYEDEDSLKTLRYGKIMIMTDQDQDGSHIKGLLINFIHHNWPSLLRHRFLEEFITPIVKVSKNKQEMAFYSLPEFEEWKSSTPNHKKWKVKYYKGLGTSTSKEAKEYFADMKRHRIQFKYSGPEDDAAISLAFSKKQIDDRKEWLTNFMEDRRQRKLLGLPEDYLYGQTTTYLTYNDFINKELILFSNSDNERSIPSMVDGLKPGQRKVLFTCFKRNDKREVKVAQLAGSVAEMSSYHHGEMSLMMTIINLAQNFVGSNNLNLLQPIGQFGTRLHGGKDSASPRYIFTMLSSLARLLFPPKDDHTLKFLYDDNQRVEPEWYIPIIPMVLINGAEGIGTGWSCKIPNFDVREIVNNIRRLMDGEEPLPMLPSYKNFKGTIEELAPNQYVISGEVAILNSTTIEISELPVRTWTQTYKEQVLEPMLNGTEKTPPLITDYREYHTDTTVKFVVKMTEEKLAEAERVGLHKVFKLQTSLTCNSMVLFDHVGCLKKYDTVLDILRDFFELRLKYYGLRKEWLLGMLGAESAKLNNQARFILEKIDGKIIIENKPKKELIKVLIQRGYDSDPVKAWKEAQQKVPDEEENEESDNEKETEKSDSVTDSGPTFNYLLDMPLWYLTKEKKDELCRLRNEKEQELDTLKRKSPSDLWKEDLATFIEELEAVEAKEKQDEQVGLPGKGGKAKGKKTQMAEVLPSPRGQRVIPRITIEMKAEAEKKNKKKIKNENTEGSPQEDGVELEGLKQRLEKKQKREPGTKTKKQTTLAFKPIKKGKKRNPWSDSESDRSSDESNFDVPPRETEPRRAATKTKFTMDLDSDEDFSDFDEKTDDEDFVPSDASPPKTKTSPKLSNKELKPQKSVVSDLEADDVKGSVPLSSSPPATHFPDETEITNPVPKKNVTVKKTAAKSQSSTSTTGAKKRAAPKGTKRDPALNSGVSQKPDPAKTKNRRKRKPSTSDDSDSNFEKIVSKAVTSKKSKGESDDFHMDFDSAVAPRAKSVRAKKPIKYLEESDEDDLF

Structure (SMILES) | logP [1] | IC50 [2] [µM] | Activity [2] | IC50 (HeLa [3]) [µM] | IC50 [4] [µM] | IC50 (A549 [5]) [µM] | Activity [6] [%] | IC50 (HepG2 [7]) [µM] | also measured
COc1cc([C@@H]2c3cc4c(cc3[C@@H](NC(=O)c3cnccn3)[C@H]3COC(=O)[C@H]23)OCO4)cc(OC)c1O | 0.43 | 53.6 | Dose-dependent effect | 10.8 | 14.4 | 16.5 | 117 | 6.64 | –
COc1cc([C@@H]2c3cc4c(cc3[C@@H](O[C@@H]3O[C@@H]5CO[C@@H](C)O[C@H]5[C@H](O)[C@H]3O)[C@H]3COC(=O)[C@H]23)OCO4)cc(OC)c1O [ETOPOSIDE] | 0.52 | 24.6 | Dose-dependent effect | 59.4 | 30.7 | 67.2 | – | 15.3 | IC50 (A549 [8]): 168 µM; Activity (HeLa [3]): Dose-dependent effect; IC50 (HepG2 [9]): 1150 nM; IC50 [10]: 25.7 µM; Activity (BGC-823 [11]): Dose-dependent effect; Activity (A549 [5]): Dose-dependent effect; inhibition [12]: Active; Activity (HepG2 [7]): Dose-dependent effect
COc1cc([C@@H]2c3cc4c(cc3[C@@H](NC(=O)Cn3cnc5c3c(=O)n(C)c(=O)n5C)[C@H]3COC(=O)[C@H]23)OCO4)cc(OC)c1O | 0.56 | 50.8 | Dose-dependent effect | 3.18 | 5.88 | 7.32 | 106 | 2.35 | –
COc1cc([C@@H]2c3cc4c(cc3[C@@H](OC(=O)Cn3cnc5c3c(=O)n(C)c(=O)n5C)[C@H]3COC(=O)[C@H]23)OCO4)cc(OC)c1O | 0.43 | 38 | Dose-dependent effect | 0.65 | 2 | 6.91 | 54 | 7.91 | –
COc1cc([C@@H]2c3cc4c(cc3[C@@H](NC(=O)c3cc(O)c(O)c(O)c3)[C@H]3COC(=O)[C@H]23)OCO4)cc(OC)c1O | 0.29 | 14.8 | Dose-dependent effect | 22.3 | 24.2 | 33.5 | – | 27.4 | –
COc1cc([C@@H]2c3cc4c(cc3[C@@H](O)[C@H]3COC(=O)[C@H]23)OCO4)cc(OC)c1O [4'-DEMETHYLEPIPODOPHYLLOTOXIN] | 0.73 | 13 | Dose-dependent effect | 16 | 21.3 | 52.1 | – | 18.7 | Activity (HeLa [3]): Dose-dependent effect; Activity (BGC-823 [11]): Dose-dependent effect; Activity (A549 [5]): Dose-dependent effect; Activity (HepG2 [7]): Dose-dependent effect
COc1cc([C@@H]2c3cc4c(cc3[C@@H](Sc3nc[nH]n3)[C@H]3COC(=O)[C@H]23)OCO4)cc(OC)c1O | – | – | – | – | – | – | – | – | IC50 (A549 [8]): 0.76 µM; Ratio IC50 (HepG2 [13]): 2.73; Ratio IC50 (BGC-823 [14]): 91; IC50 (HepG2 [9]): 420 nM; IC50 [10]: 0.28 µM; Ratio IC50 (A549 [15]): 221
COc1cc([C@@H]2c3cc4c(cc3[C@@H](OC(=O)c3cnc(C)cn3)[C@H]3COC(=O)[C@H]23)OCO4)cc(OC)c1O | 0.38 | 18.6 | Dose-dependent effect | 9.56 | 1.5 | 10.5 | – | 14.2 | –
COc1cc([C@@H]2c3cc4c(cc3[C@@H](OC(=O)c3cnccn3)[C@H]3COC(=O)[C@H]23)OCO4)cc(OC)c1O | 0.33 | 52.4 | Dose-dependent effect | 0.6 | 4.15 | 3.83 | 114 | 1.21 | Activity (HeLa [16]): 4.2%; Activity (HeLa [17]): Dose-dependent effect; Activity (HeLa [18]): 60.96%; Activity (HeLa [19]): 10.3%; Activity (HeLa [20]): 10.8%; Ratio IC50 (BGC-823 [21]): 6; Activity (HeLa [22]): 39.65%; Activity (HeLa [23]): 7.2%; Ratio IC50 (A549 [24]): 16; Activity (HeLa [25]): 5.49%; Activity (HeLa [26]): 66.85%; Activity (HeLa [27]): 30.1%; Activity (HeLa [28]): 45.5%; Activity (HeLa [29]): 19.88%; Activity (HeLa [30]): Dose-dependent effect; Activity (HeLa [31]): 4.01%; inhibition [12]: Active; Ratio IC50 (HepG2 [32]): 12; Ratio IC50 (HeLa [33]): 66
COc1cc([C@@H]2c3cc4c(cc3[C@@H](OC(=O)c3ccc5ccccc5n3)[C@H]3COC(=O)[C@H]23)OCO4)cc(OC)c1O | 0.8 | 20.1 | Dose-dependent effect | 20.5 | 28.8 | 19.2 | – | 9.18 | –
COc1cc([C@@H]2c3cc4c(cc3[C@@H](NC(=O)c3cnc(C)cn3)[C@H]3COC(=O)[C@H]23)OCO4)cc(OC)c1O | 0.59 | 20.7 | Dose-dependent effect | 16.1 | 3.49 | 18.7 | – | 6.78 | –
COc1cc([C@@H]2c3cc4c(cc3[C@@H](OC(=O)c3cn(C5CC5)c5cc(Cl)c(F)cc5c3=O)[C@H]3COC(=O)[C@H]23)OCO4)cc(OC)c1O | 0.69 | 41.8 | Dose-dependent effect | 0.6 | 17.4 | 10.1 | 70 | 16 | –
